Data from ChEMBL document CHEMBL1150162, “Antimicrobial activities of naphthazarins from Arnebia euchroma” (2002).
≈ marks a conversion by molar mass, not a printed value. Calls of active or inactive are those of the source. The rule behind the calls is not given here.

Tests used:
Enterococcus faecalis [1] = assay: Antibacterial activity against Enterococcus faecalis after 24 hrs by broth microdilution method; assay type: functional
How it was run: (§1)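 2-fold serial dilutions of test agent in LB broth, DMSO under 5% final. Inoculum about 5 × 10^5 CFU/mL, confirmed by LB agar plating. Incubated 24 h at 35 °C in ambient air. MIC is the lowest concentration with no visible growth. Three repeats; oxacillin, vancomycin and chloramphenicol as positive controls.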

Enterococcus faecalis [2] = assay: Antibacterial activity against Enterococcus faecalis after 48 hrs by broth microdilution method; assay type: functional
Enterococcus faecium [3] = assay: Antibacterial activity against vancomycin-resistant Enterococcus faecium F935 expressing VanA after 24 hrs by broth microdilution method; assay type: functional; conditions: F935, 24 h; how it was run: as §1
Enterococcus faecium [4] = assay: Antibacterial activity against vancomycin-resistant Enterococcus faecium F935 expressing VanA after 48 hrs by broth microdilution method; assay type: functional
Enterococcus faecalis [5] = assay: Antibacterial activity against vancomycin-resistant Enterococcus faecalis CKU-17 expressing VanB after 24 hrs by broth microdilution method; assay type: functional; conditions: CKU-17, 24 h; how it was run: as §1
Enterococcus faecalis [6] = assay: Antibacterial activity against vancomycin-resistant Enterococcus faecalis CKU-17 expressing VanB after 48 hrs by broth microdilution method; assay type: functional
Escherichia coli = assay: Antibacterial activity against Escherichia coli up to 100 ug/mL after 24 hrs by broth microdilution method; assay type: functional, organism-based
How it was run: (§2)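 Broth microdilution with 2-fold serial dilutions in LB broth, compounds from DMSO stocks (DMSO below 5% final), inoculum about 5 × 10^5 CFU/mL. Incubated 24 h at 35 °C in ambient air. MIC is the lowest concentration with no visible growth. Experiments repeated three times.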

Pseudomonas aeruginosa = assay: Antibacterial activity against Pseudomonas aeruginosa up to 100 ug/mL after 24 hrs by broth microdilution method; assay type: functional, organism-based; how it was run: as §2
Staphylococcus aureus [7] = assay: Ratio of MBC to MIC for Staphylococcus aureus; assay type: functional
Enterococcus faecalis [8] = assay: Ratio of MBC to MIC for Enterococcus faecalis; assay type: functional
Enterococcus faecium [9] = assay: Ratio of MBC to MIC for vancomycin-resistant Enterococcus faecium F935 expressing VanA; assay type: functional
HepG2 = assay: Cytotoxicity against human HepG2 cells after 48 hrs by MTT assay; assay type: functional; conditions: HepG2, 48 h, read-out: CD50 (the source's name)
How it was run: (§3)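 Cells seeded at 5 × 10^3 per well, grown 24 h, then given 2-fold dilutions of sample for 48 h. Medium replaced with serum-free medium, MTT added (5 mg/mL stock) for 2 h at 37 °C, formazan dissolved in DMSO, OD read at 550 nm. CD50 is the concentration giving 50% reduction in net cell increase. Quadruplicate, repeated at least twice.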

HeLa = assay: Cytotoxicity against human HeLa cells after 48 hrs by MTT assay; assay type: functional; conditions: read-out: CD50 (the source's name); how it was run: as §3
OVCAR-3 = assay: Cytotoxicity against human OVCAR-3 cells after 48 hrs by MTT assay; assay type: functional; conditions: OVCAR-3, 48 h, read-out: CD50 (the source's name); how it was run: as §3
Staphylococcus aureus [10] = assay: Antibacterial activity against Staphylococcus aureus after 24 hrs by broth microdilution method; assay type: functional
How it was run: as §1, with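 “in […]” for “in LB”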

Staphylococcus aureus [11] = assay: Antibacterial activity against Staphylococcus aureus after 48 hrs by broth microdilution method; assay type: functional
Staphylococcus aureus [12] = assay: Antibacterial activity against methicillin-resistant Staphylococcus aureus 8-8S after 24 hrs by broth microdilution method; assay type: functional
How it was run: as §1, with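 “in […]” for “in LB”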

Staphylococcus aureus [13] = assay: Antibacterial activity against methicillin-resistant Staphylococcus aureus 8-8S after 48 hrs by broth microdilution method; assay type: functional

Structure (SMILES) | MIC (Enterococcus faecalis [1]) [µg/mL] | MBC (Enterococcus faecalis [2]) | MIC (Enterococcus faecium [3]) [µg/mL] | MBC (Enterococcus faecium [4]; F935, 48 h) [µg/mL] | MIC (Enterococcus faecalis [5]) [µg/mL] | MBC (Enterococcus faecalis [6]; CKU-17, 48 h) [µg/mL] | Activity (Escherichia coli) | Activity (Pseudomonas aeruginosa) | Ratio (Staphylococcus aureus [7]) | Ratio (Enterococcus faecalis [8]) | Ratio (Enterococcus faecium [9]) | CC50 (HepG2) [µg/mL] | CC50 (HeLa) [µg/mL] | CC50 (OVCAR-3) [µg/mL] | MIC (Staphylococcus aureus [10]) [µg/mL] | MBC (Staphylococcus aureus [11]) [µg/mL] | MIC (Staphylococcus aureus [12]) [µg/mL] | MBC (Staphylococcus aureus [13]) | MBC (Enterococcus faecium [4]) | MBC (Enterococcus faecalis [6])
CC[C@H](C)C(=O)O[C@@H](CC=C(C)C)C1=CC(=O)c2c(O)ccc(O)c2C1=O | 1.56 (≈ 4.19 µM) | 3.13 µg/mL (≈ 8.4 µM) | 1.56 (≈ 4.19 µM) | 3.13 (≈ 8.4 µM) | 1.56 (≈ 4.19 µM) | 3.13 (≈ 8.4 µM) | inactive | inactive | <=2 | <=2 | <=2 | 0.6 (≈ 1.61 µM) | 0.8 (≈ 2.15 µM) | 0.6 (≈ 1.61 µM) | 0.78 (≈ 2.09 µM) | 0.78 (≈ 2.09 µM) | 1.56 (≈ 4.19 µM) | 1.56 µg/mL (≈ 4.19 µM) |  | 
CC[C@@H](C)C(=O)O[C@@H](CC=C(C)C)C1=CC(=O)c2c(O)ccc(O)c2C1=O | 3.13 (≈ 8.4 µM) | 6.25 µg/mL (≈ 16.8 µM) | 3.13 (≈ 8.4 µM) | 6.25 (≈ 16.8 µM) | 3.13 (≈ 8.4 µM) | 6.25 (≈ 16.8 µM) | inactive | inactive | <=2 | <=2 | <=2 | 5 (≈ 13.4 µM) | 3.9 (≈ 10.5 µM) | 1.7 (≈ 4.56 µM) | 1.56 (≈ 4.19 µM) | 1.56 (≈ 4.19 µM) | 3.13 (≈ 8.4 µM) | 3.13 µg/mL (≈ 8.4 µM) |  | 
CC(C)=CC[C@H](OC(=O)/C=C/c1ccc2c(c1)OCO2)C1=CC(=O)c2c(O)ccc(O)c2C1=O | 100 (≈ 216 µM) | > 100 µg/mL | 50 (≈ 108 µM) | 50 (≈ 108 µM) | 50 (≈ 108 µM) | 50 (≈ 108 µM) | inactive | inactive |  |  |  | 2.1 (≈ 4.54 µM) | 1.5 (≈ 3.24 µM) | 1 (≈ 2.16 µM) | 50 (≈ 108 µM) | 100 (≈ 216 µM) | 50 (≈ 108 µM) | 50 µg/mL (≈ 108 µM) |  | 
CC(C)=CC[C@H](OC(=O)C=C(C)C)C1=CC(=O)c2c(O)ccc(O)c2C1=O | 3.13 (≈ 8.45 µM) | 3.13 µg/mL (≈ 8.45 µM) | 3.13 (≈ 8.45 µM) | 3.13 (≈ 8.45 µM) | 3.13 (≈ 8.45 µM) | 3.13 (≈ 8.45 µM) | inactive | inactive | <=2 | <=2 | <=2 | 2.6 (≈ 7.02 µM) | 1.8 (≈ 4.86 µM) | 1.6 (≈ 4.32 µM) | 1.56 (≈ 4.21 µM) | 1.56 (≈ 4.21 µM) | 1.56 (≈ 4.21 µM) | 3.13 µg/mL (≈ 8.45 µM) |  | 
CC(=O)O[C@H](CC=C(C)C)C1=CC(=O)c2c(O)ccc(O)c2C1=O [ACETYLSHIKONIN] | 3.13 (≈ 9.48 µM) | 3.13 µg/mL (≈ 9.48 µM) | 6.25 (≈ 18.9 µM) | 6.25 (≈ 18.9 µM) | 6.25 (≈ 18.9 µM) | 6.25 (≈ 18.9 µM) | inactive | inactive | <=2 | <=2 | <=2 |  |  |  | 1.56 (≈ 4.72 µM) | 1.56 (≈ 4.72 µM) | 1.56 (≈ 4.72 µM) | 1.56 µg/mL (≈ 4.72 µM) |  | 
CC(C)=CC[C@H](O)C1=CC(=O)c2c(O)ccc(O)c2C1=O [ALKANNIN] | 50 (≈ 173 µM) | 50 µg/mL (≈ 173 µM) | 50 (≈ 173 µM) | 50 (≈ 173 µM) | 25 (≈ 86.7 µM) | 50 (≈ 173 µM) | inactive | inactive | <=2 | <=2 | <=2 | 1 (≈ 3.47 µM) | 0.8 (≈ 2.77 µM) | 0.8 (≈ 2.77 µM) | 6.25 (≈ 21.7 µM) | 12.5 (≈ 43.4 µM) | 6.25 (≈ 21.7 µM) | 12.5 µg/mL (≈ 43.4 µM) |  | 
O=C(N[C@H](CO)[C@H](O)c1ccc([N+](=O)[O-])cc1)C(Cl)Cl [CHLORAMPHENICOL] | 6.25 (≈ 19.3 µM) | inactive | 6.25 (≈ 19.3 µM) |  | 6.25 (≈ 19.3 µM) |  |  |  |  |  |  |  |  |  |  |  |  |  | inactive | inactive
CC(C)=CC[C@H](OC(=O)/C=C/c1ccccc1)C1=CC(=O)c2c(O)ccc(O)c2C1=O [CINNAMOYL ALKANNIN] | 100 (≈ 239 µM) | > 100 µg/mL | 25 (≈ 59.7 µM) | 100 (≈ 239 µM) | 25 (≈ 59.7 µM) | 100 (≈ 239 µM) | inactive | inactive |  |  |  | 3.8 (≈ 9.08 µM) | 3.6 (≈ 8.6 µM) | 2.4 (≈ 5.74 µM) | 50 (≈ 119 µM) | 100 (≈ 239 µM) | 50 (≈ 119 µM) | > 100 µg/mL |  | 
CC(C)=CC[C@H](OC(=O)C(C)C)C1=CC(=O)c2c(O)ccc(O)c2C1=O [ISOBUTYLALKANNIN] | 3.13 (≈ 8.73 µM) | 3.13 µg/mL (≈ 8.73 µM) | 3.13 (≈ 8.73 µM) | 3.13 (≈ 8.73 µM) | 3.13 (≈ 8.73 µM) | 6.25 (≈ 17.4 µM) | inactive | inactive | <=2 | <=2 | <=2 | 4 (≈ 11.2 µM) | 5.4 (≈ 15.1 µM) | 2 (≈ 5.58 µM) | 1.56 (≈ 4.35 µM) | 1.56 (≈ 4.35 µM) | 1.56 (≈ 4.35 µM) | 3.13 µg/mL (≈ 8.73 µM) |  | 
Cc1onc(-c2ccccc2)c1C(=O)N[C@@H]1C(=O)N2[C@@H]1SC(C)(C)[C@@H]2C(=O)O [OXACILLIN] | 25 (≈ 62.3 µM) | 50 µg/mL (≈ 125 µM) | > 100 |  | > 100 |  |  |  |  |  |  |  |  |  | 0.39 (≈ 0.971 µM) | 0.39 (≈ 0.971 µM) | > 100 | inactive | inactive | inactive
CC(C)=CC[C@@H](O)C1=CC(=O)c2c(O)ccc(O)c2C1=O [SHIKONIN] | 50 (≈ 173 µM) | 50 µg/mL (≈ 173 µM) | 50 (≈ 173 µM) | 50 (≈ 173 µM) | 25 (≈ 86.7 µM) | 50 (≈ 173 µM) | inactive | inactive | <=2 | <=2 | <=2 |  |  |  | 6.25 (≈ 21.7 µM) | 12.5 (≈ 43.4 µM) | 6.25 (≈ 21.7 µM) | 12.5 µg/mL (≈ 43.4 µM) |  | 
CN[C@H](CC(C)C)C(=O)N[C@H]1C(=O)N[C@@H](CC(N)=O)C(=O)N[C@H]2C(=O)N[C@H]3C(=O)N[C@H](C(=O)N[C@H](C(=O)O)c4cc(O)cc(O)c4-c4cc3ccc4O)[C@H](O)c3ccc(c(Cl)c3)Oc3cc2cc(c3O[C@@H]2O[C@H](CO)[C@@H](O)[C@H](O)[C@H]2O[C@H]2C[C@](C)(N)[C@H](O)[C@H](C)O2)Oc2ccc(cc2Cl)[C@H]1O [VANCOMYCIN] | 3.13 (≈ 2.16 µM) | inactive | > 100 |  | > 100 |  |  |  |  |  |  |  |  |  | 1.56 (≈ 1.08 µM) | 1.56 (≈ 1.08 µM) | 1.56 (≈ 1.08 µM) | 1.56 µg/mL (≈ 1.08 µM) | inactive | inactive
